Key:
[1] = tested on: Rattus norvegicus; test: Antineuropathic pain activity in rat spinal nerve ligation model assessed as effect on cold allodynia by measuring frequency of paw withdrawal at 100 mg/kg, po measured at 3 hrs relative to control; type: functional
Method in brief: (§1)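 Spinal nerve ligation rats tested 2 weeks after nerve surgery, 100 mg/kg oral, n = 4 per group. Behaviour re-tested at 1, 3 and 5 h after dosing. Mechanical allodynia: von Frey filament applied five times, every 3–4 s, to the hind paw on a wire mesh floor. Cold allodynia: acetone applied to the plantar hind paw on a metal mesh floor.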

[2] = Cmax in Sprague-Dawley rat at 10 mg/kg, po; type: ADME, organism-based; set-up: dose 10 mg/kg, route oral; details: in vivo
[3] = Inhibition of N-type Ca2+ channel (unknown origin) by whole-cell patch clamp method; details: Homo sapiens
[4] = biological target: Voltage-dependent T-type calcium channel subunit alpha-1H (Homo sapiens, UniProt O95180); test: Inhibition of Cav3.2 alpha1H (unknown origin) expressed in HEK293 cells assessed as decrease in KCl-induced depolarization mediated intracellular Ca2+ level at 10 uM by fluo3/AM based high throughput screening assay relative to control; type: cell-based
Method in brief: (§2)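 HEK293 cells stably expressing Cav3.1 or Cav3.2 plated at 4 × 10⁴ cells/well and used the next day. Loaded 60 min at room temperature with […] fluo3/AM plus 0.001% Pluronic F-127 in HEPES-buffered saline (1.8 mM CaCl₂, pH 7.4). Ca²⁺ fluorescence read on FDSS6000 as % inhibition, compound at […].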

[5] = tested on: Rattus norvegicus; test: Antineuropathic pain activity in rat spinal nerve ligation model assessed as effect on mechanical allodynia by measuring frequency of paw withdrawal at 100 mg/kg, po measured at 1 hr relative to control; type: functional; method in brief: as §1
[6] = Drug uptake in Sprague-Dawley rat brain at 10 mg/kg, iv at 2 hrs post dose; type: ADME, organism-based; details: read-out: Drug uptake
[7] = Drug uptake in Sprague-Dawley rat brain at 10 mg/kg, po at 2 hrs post dose; type: ADME, organism-based; details: read-out: Drug uptake
[8] = tested on: Rattus norvegicus; test: Antineuropathic pain activity in rat spinal nerve ligation model assessed as effect on mechanical allodynia by measuring frequency of paw withdrawal at 100 mg/kg, po measured at 3 hrs relative to gabapentin; type: functional; method in brief: as §1
[9] = biological target: T1, Voltage-dependent T-type calcium channel subunit alpha-1G (Homo sapiens, UniProt O43497); test: Inhibition of Cav3.1 alpha1G (unknown origin) expressed in HEK293 cells by whole-cell patch clamp method; type: cell-based
T1 sequence (O43497 whole entry): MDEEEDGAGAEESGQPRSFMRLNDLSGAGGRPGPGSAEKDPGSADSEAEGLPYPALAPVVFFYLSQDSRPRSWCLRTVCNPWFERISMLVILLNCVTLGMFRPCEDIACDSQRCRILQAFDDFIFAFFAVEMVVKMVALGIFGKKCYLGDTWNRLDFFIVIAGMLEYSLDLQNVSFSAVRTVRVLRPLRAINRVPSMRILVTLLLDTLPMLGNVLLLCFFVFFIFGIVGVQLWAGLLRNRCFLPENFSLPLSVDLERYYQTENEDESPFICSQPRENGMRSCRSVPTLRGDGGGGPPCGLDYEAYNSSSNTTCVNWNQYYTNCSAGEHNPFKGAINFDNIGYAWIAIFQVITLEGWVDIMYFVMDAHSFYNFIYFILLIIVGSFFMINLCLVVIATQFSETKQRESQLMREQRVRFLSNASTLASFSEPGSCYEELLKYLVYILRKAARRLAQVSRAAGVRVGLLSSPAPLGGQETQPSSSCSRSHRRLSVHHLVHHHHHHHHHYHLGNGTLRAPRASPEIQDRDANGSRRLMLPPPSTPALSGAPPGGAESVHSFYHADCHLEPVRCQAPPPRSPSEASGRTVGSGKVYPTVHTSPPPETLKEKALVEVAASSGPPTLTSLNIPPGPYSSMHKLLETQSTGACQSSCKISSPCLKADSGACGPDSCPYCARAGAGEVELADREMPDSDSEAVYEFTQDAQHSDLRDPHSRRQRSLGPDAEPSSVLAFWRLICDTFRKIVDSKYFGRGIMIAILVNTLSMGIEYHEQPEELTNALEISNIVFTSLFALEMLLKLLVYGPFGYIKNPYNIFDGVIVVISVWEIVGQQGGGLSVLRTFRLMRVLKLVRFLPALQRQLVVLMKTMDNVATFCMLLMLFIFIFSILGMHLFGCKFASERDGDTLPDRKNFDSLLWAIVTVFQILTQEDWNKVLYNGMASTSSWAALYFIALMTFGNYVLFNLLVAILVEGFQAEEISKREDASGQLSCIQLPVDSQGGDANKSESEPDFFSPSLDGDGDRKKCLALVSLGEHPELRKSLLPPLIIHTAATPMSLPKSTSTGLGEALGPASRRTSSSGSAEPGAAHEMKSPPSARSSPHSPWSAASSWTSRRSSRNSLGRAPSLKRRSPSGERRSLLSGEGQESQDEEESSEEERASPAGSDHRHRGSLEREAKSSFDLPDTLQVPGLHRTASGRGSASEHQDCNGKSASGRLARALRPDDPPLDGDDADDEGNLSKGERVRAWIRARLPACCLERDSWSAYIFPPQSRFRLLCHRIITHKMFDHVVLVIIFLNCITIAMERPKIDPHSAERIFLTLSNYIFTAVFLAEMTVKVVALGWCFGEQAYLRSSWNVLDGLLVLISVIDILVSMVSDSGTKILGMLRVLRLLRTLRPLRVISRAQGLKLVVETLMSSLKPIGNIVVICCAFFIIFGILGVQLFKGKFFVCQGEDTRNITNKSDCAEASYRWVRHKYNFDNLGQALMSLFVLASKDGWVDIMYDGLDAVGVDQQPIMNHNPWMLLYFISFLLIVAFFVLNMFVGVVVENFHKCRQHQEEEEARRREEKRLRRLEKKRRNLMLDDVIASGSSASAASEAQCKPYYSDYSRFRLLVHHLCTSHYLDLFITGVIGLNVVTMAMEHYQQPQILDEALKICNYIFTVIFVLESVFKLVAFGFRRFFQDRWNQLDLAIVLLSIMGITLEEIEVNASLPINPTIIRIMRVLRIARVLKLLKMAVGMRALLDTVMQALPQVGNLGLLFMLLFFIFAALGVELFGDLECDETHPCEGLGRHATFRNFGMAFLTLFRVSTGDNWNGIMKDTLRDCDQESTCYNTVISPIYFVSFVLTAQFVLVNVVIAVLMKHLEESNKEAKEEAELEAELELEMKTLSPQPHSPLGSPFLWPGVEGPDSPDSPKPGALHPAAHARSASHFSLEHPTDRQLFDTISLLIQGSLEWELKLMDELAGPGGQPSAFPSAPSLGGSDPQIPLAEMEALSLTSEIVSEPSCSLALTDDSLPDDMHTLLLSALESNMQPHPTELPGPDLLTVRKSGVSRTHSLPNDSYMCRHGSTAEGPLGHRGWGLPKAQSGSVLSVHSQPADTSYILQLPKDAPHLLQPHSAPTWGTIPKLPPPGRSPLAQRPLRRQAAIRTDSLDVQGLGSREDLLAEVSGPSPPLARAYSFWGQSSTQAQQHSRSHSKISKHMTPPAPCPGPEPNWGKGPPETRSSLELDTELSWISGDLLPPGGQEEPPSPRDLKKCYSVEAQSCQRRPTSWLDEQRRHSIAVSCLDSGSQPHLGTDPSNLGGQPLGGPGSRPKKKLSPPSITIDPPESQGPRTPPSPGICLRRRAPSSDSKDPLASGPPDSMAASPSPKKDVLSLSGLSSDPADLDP
Method in brief: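 Whole-cell patch clamp on HEK293 cells expressing Cav3.1 or Cav3.2. T-type currents evoked every 15 s by a 50-ms step from −100 mV to −30 mV. External solution (mM): 140 NaCl, 2 CaCl₂, 10 HEPES, 10 glucose, pH 7.4.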

[10] = tested on: Rattus norvegicus; test: Antineuropathic pain activity in rat spinal nerve ligation model assessed as effect on mechanical allodynia by measuring frequency of paw withdrawal at 100 mg/kg, po measured at 3 hrs relative to control; type: functional; method in brief: as §1
[11] = Terminal half life in Sprague-Dawley rat at 10 mg/kg, iv; type: ADME, organism-based; details: in vivo, read-out: beta t1/2
[12] = Total clearance in Sprague-Dawley rat at 10 mg/kg, iv; type: ADME, organism-based; details: in vivo
[13] = tested on: Rattus norvegicus; test: Antineuropathic pain activity in rat spinal nerve ligation model assessed as effect on cold allodynia by measuring frequency of paw withdrawal at 100 mg/kg, po measured at 5 hrs relative to control; type: functional; method in brief: as §1
[14] = AUClast in Sprague-Dawley rat at 10 mg/kg, iv; type: ADME, organism-based; set-up: dose 10 mg/kg, time 0 - last, route intravenous; details: in vivo
[15] = tested on: Rattus norvegicus; test: Antineuropathic pain activity in rat spinal nerve ligation model assessed as effect on cold allodynia by measuring frequency of paw withdrawal at 100 mg/kg, po measured at 1 hr relative to control; type: functional; method in brief: as §1
[16] = AUClast in Sprague-Dawley rat at 10 mg/kg, po; type: ADME, organism-based; set-up: dose 10 mg/kg, route oral, time 0 - last; details: in vivo
[17] = tested on: Rattus norvegicus; test: Antineuropathic pain activity in rat spinal nerve ligation model assessed as effect on mechanical allodynia by measuring frequency of paw withdrawal at 100 mg/kg, po measured at 5 hrs relative to gabapentin; type: functional; method in brief: as §1
[18] = AUC (0 to infinity) in Sprague-Dawley rat at 10 mg/kg, po; type: ADME, organism-based; set-up: dose 10 mg/kg, time infinity, route oral; details: in vivo
[19] = tested on: Rattus norvegicus; test: Antineuropathic pain activity in rat spinal nerve ligation model assessed as effect on cold allodynia by measuring frequency of paw withdrawal at 100 mg/kg, po measured at 3 hrs relative to gabapentin; type: functional; method in brief: as §1
[20] = Mean residence time in Sprague-Dawley rat at 10 mg/kg, iv; type: ADME, organism-based; details: in vivo
[21] = biological target: T1, Voltage-dependent T-type calcium channel subunit alpha-1G; test: Inhibition of Cav3.1 alpha1G (unknown origin) expressed in HEK293 cells assessed as decrease in KCl-induced depolarization mediated intracellular Ca2+ level at 10 uM by fluo3/AM based high throughput screening assay relative to control; type: cell-based; method in brief: as §2
[22] = tested on: Rattus norvegicus; test: Antineuropathic pain activity in rat spinal nerve ligation model assessed as effect on mechanical allodynia by measuring frequency of paw withdrawal at 100 mg/kg, po measured at 1 hr relative to gabapentin; type: functional; method in brief: as §1
[23] = Terminal half life in Sprague-Dawley rat at 10 mg/kg, po; type: ADME, organism-based; details: in vivo, read-out: beta t1/2
[24] = Drug excretion in Sprague-Dawley rat at 10 mg/kg, iv; type: ADME, organism-based; details: in vivo, read-out: Drug excretion
[25] = tested on: Rattus norvegicus; test: Antineuropathic pain activity in rat spinal nerve ligation model assessed as effect on cold allodynia by measuring frequency of paw withdrawal at 100 mg/kg, po measured at 5 hrs relative to gabapentin; type: functional; method in brief: as §1
[26] = Tmax in Sprague-Dawley rat at 10 mg/kg, po; type: ADME, organism-based; details: in vivo
[27] = Plasma concentration in Sprague-Dawley rat at 10 mg/kg, po at 2 hrs post dose; type: ADME, organism-based
[28] = tested on: Rattus norvegicus; test: Antineuropathic pain activity in rat spinal nerve ligation model assessed as effect on mechanical allodynia by measuring frequency of paw withdrawal at 100 mg/kg, po measured at 5 hrs relative to control; type: functional; method in brief: as §1
[29] = organism: Homo sapiens; test: Inhibition of N-type Ca2+ channel (unknown origin) at 10 uM by whole-cell patch clamp method relative to control
[30] = tested on: Rattus norvegicus; test: Antineuropathic pain activity in rat spinal nerve ligation model assessed as effect on cold allodynia by measuring frequency of paw withdrawal at 100 mg/kg, po measured at 1 hr relative to gabapentin; type: functional; method in brief: as §1
[31] = biological target: Voltage-gated inwardly rectifying potassium channel KCNH2 (Homo sapiens, UniProt Q12809); test: Inhibition of human ERG expressed in CHOK1 cells by whole-cell patch clamp method; type: cell-based, CHO-K1
Chain of Voltage-gated inwardly rectifying potassium channel KCNH2 (Q12809 whole entry): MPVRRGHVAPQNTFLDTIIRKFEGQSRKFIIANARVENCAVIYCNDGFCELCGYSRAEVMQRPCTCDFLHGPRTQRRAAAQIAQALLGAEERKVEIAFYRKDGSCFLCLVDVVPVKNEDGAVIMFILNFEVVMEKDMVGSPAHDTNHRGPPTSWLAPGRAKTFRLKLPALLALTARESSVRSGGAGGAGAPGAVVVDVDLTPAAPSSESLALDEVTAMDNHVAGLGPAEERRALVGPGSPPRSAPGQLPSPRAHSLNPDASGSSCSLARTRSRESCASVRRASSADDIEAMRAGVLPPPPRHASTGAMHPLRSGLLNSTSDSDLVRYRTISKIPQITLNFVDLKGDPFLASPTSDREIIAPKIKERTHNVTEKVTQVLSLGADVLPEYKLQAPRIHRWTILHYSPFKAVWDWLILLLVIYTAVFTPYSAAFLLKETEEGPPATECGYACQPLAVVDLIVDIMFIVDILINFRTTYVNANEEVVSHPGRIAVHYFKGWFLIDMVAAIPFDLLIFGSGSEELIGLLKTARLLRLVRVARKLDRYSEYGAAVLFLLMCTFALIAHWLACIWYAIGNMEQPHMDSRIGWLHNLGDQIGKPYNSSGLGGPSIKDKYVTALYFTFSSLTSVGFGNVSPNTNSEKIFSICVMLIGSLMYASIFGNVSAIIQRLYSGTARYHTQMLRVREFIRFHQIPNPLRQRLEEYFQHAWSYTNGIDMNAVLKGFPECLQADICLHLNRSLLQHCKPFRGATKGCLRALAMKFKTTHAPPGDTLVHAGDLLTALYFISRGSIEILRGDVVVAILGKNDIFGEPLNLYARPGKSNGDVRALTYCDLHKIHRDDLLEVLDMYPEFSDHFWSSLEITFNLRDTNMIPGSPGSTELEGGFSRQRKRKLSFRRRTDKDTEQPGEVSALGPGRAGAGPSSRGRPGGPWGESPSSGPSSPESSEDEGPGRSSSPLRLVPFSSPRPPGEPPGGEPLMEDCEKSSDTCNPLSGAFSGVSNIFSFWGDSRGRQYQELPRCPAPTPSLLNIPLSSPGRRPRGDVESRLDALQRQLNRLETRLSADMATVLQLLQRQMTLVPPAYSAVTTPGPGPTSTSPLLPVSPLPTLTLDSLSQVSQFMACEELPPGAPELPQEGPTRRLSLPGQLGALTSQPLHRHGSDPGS

[32] = Apparent volume of distribution at steady state in Sprague-Dawley rat at 10 mg/kg, iv; type: ADME, organism-based; details: in vivo, read-out: Vdss(app)
[33] = Ratio of drug level in brain to plasma in Sprague-Dawley rat at 10 mg/kg, iv at 2 hrs post dose; type: ADME, organism-based; details: read-out: BPR
[34] = biological target: CYP2D6 (Homo sapiens, UniProt P10635); test: Inhibition of human CYP2D6 assessed as remaining activity at 10 uM using vivid CYP450 substrate measured after 15 mins by fluorescence assay relative to quinidine; type: ADME; details: probe vivid CYP450 substrate, read-out: Activity
Chain of CYP2D6 (P10635 whole entry, canonical isoform): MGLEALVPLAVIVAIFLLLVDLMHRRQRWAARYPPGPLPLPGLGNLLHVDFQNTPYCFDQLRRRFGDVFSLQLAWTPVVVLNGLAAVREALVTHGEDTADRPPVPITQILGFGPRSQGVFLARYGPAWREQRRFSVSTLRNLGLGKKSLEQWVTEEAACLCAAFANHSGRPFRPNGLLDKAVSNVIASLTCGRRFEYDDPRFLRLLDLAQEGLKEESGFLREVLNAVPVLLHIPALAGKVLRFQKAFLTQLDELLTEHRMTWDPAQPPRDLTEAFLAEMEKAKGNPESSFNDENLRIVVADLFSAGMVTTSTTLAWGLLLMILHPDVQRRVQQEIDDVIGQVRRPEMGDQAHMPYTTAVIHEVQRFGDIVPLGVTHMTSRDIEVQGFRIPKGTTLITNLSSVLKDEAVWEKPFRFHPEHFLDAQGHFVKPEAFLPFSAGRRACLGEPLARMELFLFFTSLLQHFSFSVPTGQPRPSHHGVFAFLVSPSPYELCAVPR
Method in brief: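 Vivid fluorescence CYP assay: test compound at […] in water, mixed with BACULOSOMES master pre-mix and regeneration system, preincubated 15 min at 37 °C. Reaction started with Vivid substrate and NADPH. Remaining activity read by fluorescence as % of control, triplicate, mean ± SD. Isoform-specific reference inhibitors: α-naphthoflavone (1A2), sulfaphenazole (2C9), quinidine (2D6), ketoconazole (3A4).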

Work on `CC(C)Cc1cc(CNS(=O)(=O)c2cccc(F)c2)nn1-c1ccccc1` yielded an MPE [1] of 73.87%, a Cmax [2] of 70 ng/mL and an IC50 [3] of 14.5 µM. For the same molecule, the inhibition [4] was 62.7%, the MPE [5] was 1.63% and the concentration at 2 h [6] was 366 ng/mL. For the same molecule, the concentration at 2 h [7] was 8.6 ng/mL, the MPE [8] was 52.13% and the IC50 [9] was 3.2 µM. The MPE [10] was 29.68%, the half-life [11] was 0.928 h and the clearance [12] was 83.8 mL/min/kg. For the same molecule, the MPE [13] was 80.82%, the AUC(0-t) [14] was 2010 ng·h/mL and the MPE [15] was 88.93%. It also gave an AUC(0-t) [16] of 164 ng·h/mL, an MPE [17] of 43.02% and an AUC(0-inf) [18] of 168 ng·h/mL. It also gave an MPE [19] of 91.75%, an MRT [20] of 0.966 h and an inhibition [21] of 64.1%. For the same molecule, the MPE [22] was 14.78%, the half-life [23] was 1.11 h and the dose excreted [24] was 0%. The MPE [25] was 185.11%, the Tmax [26] was 1.1 h and the concentration at 2 h [27] was 50 ng/mL. For the same molecule, the MPE [28] was 19.48%, the inhibition [29] was 55.6% and the MPE [30] was 202.07%. The IC50 [31] was 14.5 µM, the Vd [32] was 4.95 L/kg and the Kp at 2 h [33] was 1.4. The activity at 0.25 h, 10 µM [34] was 204%.

Source: ChEMBL document CHEMBL3872218, “Synthesis and T-type calcium channel-blocking effects of aryl(1,5-disubstituted-pyrazol-3-yl)methyl sulfonamides for neuropathic pain treatment” (Eur J Med Chem, 2016)
